The Kd is the concentration at which binding is half-saturated. Low readings indicate a tighter complex, high ones a looser complex.

The source of these data is ChEMBL document CHEMBL1124067, “Design of potent cyclic gonadotropin releasing hormone antagonists” (J Med Chem, 1988).

The target of assay [1] is T1, Gonadotropin-releasing hormone receptor (Rattus norvegicus, UniProt P30969).
T1 sequence (P30969 whole entry): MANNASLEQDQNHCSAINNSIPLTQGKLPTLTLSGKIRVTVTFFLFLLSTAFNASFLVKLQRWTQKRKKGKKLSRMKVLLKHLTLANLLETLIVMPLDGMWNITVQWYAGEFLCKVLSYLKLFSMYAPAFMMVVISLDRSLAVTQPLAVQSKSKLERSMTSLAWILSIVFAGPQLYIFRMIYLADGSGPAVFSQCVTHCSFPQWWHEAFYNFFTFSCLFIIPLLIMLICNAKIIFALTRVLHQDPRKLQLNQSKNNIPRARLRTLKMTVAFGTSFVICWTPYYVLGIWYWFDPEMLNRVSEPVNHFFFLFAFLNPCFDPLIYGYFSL
Kind of assay: Inhibitory binding constant for Gonadotropin-releasing hormone receptor.

Assay [2] relates to Rattus norvegicus. The experiment in a line: In vivo antiovulatory assay (AOA) carried out in rats injected sc. It is filed as functional. In short, it runs like this: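 Antiovulatory assay following Corbin and Beattie. Cycling rats injected sc at noon on proestrus with peptide dissolved in saline (200 μL). Dose in micrograms; read-out is the number of rats ovulating out of the total.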

For assay [3], the system named is Rattus norvegicus. The experiment in a line: Effect of oral administration of compound (3 mg) on LH secretion by castrated male rats; ng of LH/mL. Type of assay: functional. Put shortly: (§1)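 Adult Sprague-Dawley male rats, castrated under light ether anesthesia 7-10 days before assay. Peptide dissolved in 2 N HOAc, then diluted in 0.1% BSA-0.04 M phosphate buffer pH 7.4. Given by gavage tube (0.5 mL) under ether. Blood sampled before treatment and 5 h after. Plasma LH in ng/mL, mean ± SEM, five rats per treatment.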

Assay [4] concerns Rattus norvegicus. Kind of assay: Effect of oral administration of compound (1 mg) on LH secretion by castrated male rats; ng of LH/mL. It is filed as functional. Put shortly:
as §1

The target in assay [5] is T2, Gonadotropin-releasing hormone receptor (Rattus norvegicus) (UniProt P30969).
T2 sequence (whole entry): T1 sequence (P30969 whole entry)
Kind of assay: Inhibition of GnRH-stimulated LH secretion by cultured dispersed anterior pituitary cells. Type of assay: functional, cell-based. As to conditions: Pituitary gland cell. Put shortly:
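Cultured dispersed anterior pituitary cells. Antagonist inhibition of GnRH-stimulated LH secretion measured. Potency expressed relative to the standard [Ac-Δ3Pro1,DFpa2,DTrp3,6]GnRH (=1), with confidence range in parentheses.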

The species named for assay [6] is Rattus norvegicus. The experiment in a line: Effect on GnRH-induced LH secretion in intact male rats at 20 ng of compound; ng of LH/mL. Type of assay: functional.
The species entered for assay [7] is Rattus norvegicus. Kind of assay: Effect on GnRH-induced LH secretion in intact male rats at 50 ng of compound; ng of LH/mL. It is filed as functional.

Values joined by “and” are separate entries in the source; they are usually repeats but may differ in a detail not shown here. Identical values can stand only once. Positions of bridges follow the written chain, without caps; N, C: chain ends. Non-standard residues stand in square brackets, D forms with d. Residues, ends and D or L forms follow the SMILES beside them. dPhe(4-Cl) = N[C@H](Cc1ccc(Cl)cc1)C(=O)O; dPhe(4-F) = N[C@H](Cc1ccc(F)cc1)C(=O)O; d2Nal = N[C@H](Cc1ccc2ccccc2c1)C(=O)O; d3Pal = N[C@H](Cc1cccnc1)C(=O)O; ΔPro = O=C(O)[C@@H]1C=CCN1; Dap = NC[C@H](N)C(=O)O

Take `CC(=O)N[C@H](Cc1ccc2ccccc2c1)C(=O)N[C@H](Cc1ccc(F)cc1)C(=O)N[C@H](Cc1c[nH]c2ccccc12)C(=O)N[C@H]1CCC(=O)NC[C@@H](C(N)=O)NC(=O)[C@@H]2CCCN2C(=O)[C@H](CCCN=C(N)N)NC(=O)[C@H](CC(C)C)NC(=O)[C@@H](CCCN=C(N)N)NC(=O)[C@H](Cc2ccc(O)cc2)NC1=O`: the Kd in assay [1] is 1.1 nM.

In turn, `CC(=O)N[C@H](Cc1ccc2ccccc2c1)C(=O)N[C@H](Cc1ccc(F)cc1)C(=O)N[C@H](Cc1c[nH]c2ccccc12)C(=O)N[C@H]1CC(=O)NCCC[C@@H](C(N)=O)NC(=O)[C@@H]2CCCN2C(=O)[C@H](CCCN=C(N)N)NC(=O)[C@H](CC(C)C)NC(=O)[C@@H](CCCN=C(N)N)NC(=O)[C@H](Cc2ccc(O)cc2)NC1=O` showed a Kd in assay [1] of 41 nM.

`CC(=O)N[C@H](Cc1ccc2ccccc2c1)C(=O)N[C@H](Cc1ccc(F)cc1)C(=O)N[C@H](Cc1c[nH]c2ccccc12)C(=O)N[C@H]1CNC(=O)C[C@@H](C(N)=O)NC(=O)[C@@H]2CCCN2C(=O)[C@H](CCCN=C(N)N)NC(=O)[C@H](CC(C)C)NC(=O)[C@@H](CCCN=C(N)N)NC(=O)[C@H](Cc2ccc(O)cc2)NC1=O`: the affinity in assay [1], expressed as Kd, was 10 nM.

`CC(=O)N[C@H](Cc1ccc2ccccc2c1)C(=O)N[C@H](Cc1ccc(F)cc1)C(=O)N[C@H](Cc1c[nH]c2ccccc12)C(=O)N[C@H]1CSSC[C@@H](C(N)=O)NC(=O)[C@@H]2CCCN2C(=O)[C@H](CCCN=C(N)N)NC(=O)[C@H](CC(C)C)NC(=O)[C@@H](CCCN=C(N)N)NC(=O)[C@H](Cc2ccc(O)cc2)NC1=O`: the affinity in assay [1], expressed as Kd, was 6 nM.

With `CC(C)C[C@@H]1NC(=O)[C@@H](CCCN=C(N)N)NC(=O)[C@H](Cc2ccc(O)cc2)NC(=O)[C@@H](NC(=O)[C@@H](Cc2c[nH]c3ccccc23)NC(=O)[C@@H](Cc2ccc(F)cc2)NC(=O)[C@H](N)Cc2ccc3ccccc3c2)CSSC[C@@H](C(N)=O)NC(=O)[C@@H]2CCCN2C(=O)[C@H](CCCN=C(N)N)NC1=O`, in the assay with Rattus norvegicus [2], the Dose is 50 µg and 100 µg.

With `CC(=O)N[C@H](Cc1ccc2ccccc2c1)C(=O)N[C@H](Cc1ccc(F)cc1)C(=O)N[C@H](Cc1c[nH]c2ccccc12)C(=O)N[C@H]1CNC(=O)C[C@@H](C(=O)NCC(N)=O)NC(=O)[C@H](CCCNC(=N)N)NC(=O)[C@H](CC(C)C)NC(=O)[C@@H](CCCNC(=N)N)NC(=O)[C@H](Cc2ccc(O)cc2)NC1=O`, the Kd in assay [1] was > 100 nM.

On to `CC(=O)N[C@H](Cc1ccc2ccccc2c1)C(=O)N[C@H](Cc1ccc(Cl)cc1)C(=O)N[C@H](Cc1cccnc1)C(=O)N[C@H]1CC(=O)NCCC[C@@H](C(N)=O)NC(=O)[C@@H]2CCCN2C(=O)[C@H](CCCNC(=N)N)NC(=O)[C@H](CC(C)C)NC(=O)[C@@H](Cc2cccnc2)NC(=O)[C@H](CCCNC(=N)N)NC1=O`, for which the affinity in assay [1], expressed as Kd, was 11 nM.

In assay [1], `CC(=O)NC[C@H](NC(=O)[C@@H](Cc1cccnc1)NC(=O)[C@@H](Cc1ccc(Cl)cc1)NC(=O)[C@@H](Cc1ccc2ccccc2c1)NC(C)=O)C(=O)N[C@@H](CCCN=C(N)N)C(=O)N[C@H](Cc1cccnc1)C(=O)N[C@@H](CC(C)C)C(=O)N[C@@H](CCCN=C(N)N)C(=O)N1CCC[C@H]1C(=O)N[C@@H](CC(N)=O)C(N)=O` [listing 1 of 2 here] gave a Kd of 1 nM.

Turning to `CC(=O)NC[C@H](NC(=O)[C@@H](Cc1cccnc1)NC(=O)[C@@H](Cc1ccc(Cl)cc1)NC(=O)[C@@H](Cc1ccc2ccccc2c1)NC(C)=O)C(=O)N[C@@H](CCCN=C(N)N)C(=O)N[C@H](Cc1cccnc1)C(=O)N[C@@H](CC(C)C)C(=O)N[C@@H](CCCN=C(N)N)C(=O)N1CCC[C@H]1C(=O)N[C@@H](CC(N)=O)C(N)=O` [listing 2 of 2 here], the Activity in the assay on Rattus norvegicus [3] came to 8.22. Moreover, in the assay with Rattus norvegicus [2], the Dose turned out to be 50 µg.

Molecule `CC(=O)N[C@H](Cc1ccc2ccccc2c1)C(=O)N[C@H](Cc1ccc(Cl)cc1)C(=O)N[C@H](Cc1cccnc1)C(=O)N[C@H]1CC(=O)NC[C@@H](C(N)=O)NC(=O)[C@@H]2CCCN2C(=O)[C@H](CCCNC(=N)N)NC(=O)[C@H](CC(C)C)NC(=O)[C@@H](Cc2cccnc2)NC(=O)[C@H](CCCNC(=N)N)NC1=O` displayed a Kd in assay [1] of 1.1 nM.

Turning to `CC(=O)N[C@H](Cc1ccc2ccccc2c1)C(=O)N[C@H](Cc1ccc(Cl)cc1)C(=O)N[C@H](Cc1cccnc1)C(=O)N[C@H]1CCC(=O)NC[C@@H](C(N)=O)NC(=O)[C@@H]2CCCN2C(=O)[C@H](CCCNC(=N)N)NC(=O)[C@H](CC(C)C)NC(=O)[C@@H](Cc2cccnc2)NC(=O)[C@H](CCCNC(=N)N)NC1=O` [listing 1 of 2 here], the Kd in assay [1] was 1 nM.

`CC(=O)N[C@H](Cc1ccc2ccccc2c1)C(=O)N[C@H](Cc1ccc(Cl)cc1)C(=O)N[C@H](Cc1cccnc1)C(=O)N[C@H]1CCC(=O)NC[C@@H](C(N)=O)NC(=O)[C@@H]2CCCN2C(=O)[C@H](CCCNC(=N)N)NC(=O)[C@H](CC(C)C)NC(=O)[C@@H](Cc2cccnc2)NC(=O)[C@H](CCCNC(=N)N)NC1=O` [listing 2 of 2 here]: the Dose in the assay on Rattus norvegicus [2] is 10 µg and 25 µg.

In the case of `CC(=O)N[C@H](Cc1ccc2ccccc2c1)C(=O)N[C@H](Cc1ccc(Cl)cc1)C(=O)N[C@H](Cc1cccnc1)C(=O)N[C@H]1CSSC[C@@H](C(N)=O)NC(=O)[C@@H]2CCCN2C(=O)[C@H](CCCNC(=N)N)NC(=O)[C@H](CC(C)C)NC(=O)[C@@H](Cc2cccnc2)NC(=O)[C@H](CCCNC(=N)N)NC1=O` (Ac-[d2Nal][dPhe(4-Cl)][d3Pal]CR[d3Pal]LRPC-NH2; disulfide 4-10), binding in assay [1] was characterised by a dissociation constant (Kd) of 0.8 nM.

`CC(=O)N[C@H](Cc1ccc2ccccc2c1)C(=O)N[C@H](Cc1ccc(Cl)cc1)C(=O)N[C@H](Cc1cccnc1)C(=O)N[C@@H](CO)C(=O)N[C@@H](CCCNC(=N)N)C(=O)N[C@H](Cc1cccnc1)C(=O)N[C@@H](CC(C)C)C(=O)N[C@@H](CCCNC(=N)N)C(=O)N1CCC[C@H]1C(=O)N[C@H](C)C(N)=O` (Ac-[d2Nal][dPhe(4-Cl)][d3Pal]SR[d3Pal]LRP[dA]-NH2) [listing 1 of 2 here] gave a Kd in assay [1] of 0.24 nM.

Turning to `CC(=O)N[C@H](Cc1ccc2ccccc2c1)C(=O)N[C@H](Cc1ccc(Cl)cc1)C(=O)N[C@H](Cc1cccnc1)C(=O)N[C@@H](CO)C(=O)N[C@@H](CCCNC(=N)N)C(=O)N[C@H](Cc1cccnc1)C(=O)N[C@@H](CC(C)C)C(=O)N[C@@H](CCCNC(=N)N)C(=O)N1CCC[C@H]1C(=O)N[C@H](C)C(N)=O` (Ac-[d2Nal][dPhe(4-Cl)][d3Pal]SR[d3Pal]LRP[dA]-NH2) [listing 2 of 2 here], the Dose in the assay with Rattus norvegicus [2] is 0.5 µg and 1 µg.

For the molecule `CC(=O)N[C@H](Cc1ccc2ccccc2c1)C(=O)N[C@H](Cc1ccc(Cl)cc1)C(=O)N[C@H](Cc1cccnc1)C(=O)N[C@H]1CNC(=O)C[C@@H](C(N)=O)NC(=O)[C@@H]2CCCN2C(=O)[C@H](CCCNC(=N)N)NC(=O)[C@H](CC(C)C)NC(=O)[C@@H](Cc2cccnc2)NC(=O)[C@H](CCCNC(=N)N)NC1=O` (Ac-[d2Nal][dPhe(4-Cl)][d3Pal][Dap]R[d3Pal]LRPD-NH2; lactam 4-10), the Kd in assay [1] is 4.5 nM and 10 nM.

Consider `CC(=O)N[C@H](Cc1ccc2ccccc2c1)C(=O)N[C@H](Cc1ccc(F)cc1)C(=O)N[C@H](Cc1c[nH]c2ccccc12)C(=O)N[C@H]1CC(=O)NC[C@@H](C(N)=O)NC(=O)[C@@H]2CCCN2C(=O)[C@H](CCCN=C(N)N)NC(=O)[C@H](CC(C)C)NC(=O)[C@@H](CCCN=C(N)N)NC(=O)[C@H](Cc2ccc(O)cc2)NC1=O` (Ac-[d2Nal][dPhe(4-F)][dW]DY[dR]LRP[Dap]-NH2; lactam 4-10), for which the Dose with Rattus norvegicus [2] is 1 µg and 2.5 µg.

In assay [1], `CC(=O)N[C@H](Cc1ccc2ccccc2c1)C(=O)N[C@H](Cc1ccc(F)cc1)C(=O)N[C@H](Cc1c[nH]c2ccccc12)C(=O)N[C@@H](CO)C(=O)N[C@@H](Cc1ccc(O)cc1)C(=O)N[C@H](CCCN=C(N)N)C(=O)N[C@@H](CC(C)C)C(=O)N[C@@H](CCCN=C(N)N)C(=O)N1CCC[C@H]1C(=O)NCC(N)=O` (Ac-[d2Nal][dPhe(4-F)][dW]SY[dR]LRPG-NH2) returned a Kd of 0.64 nM. Further, the Activity in the assay with Rattus norvegicus [4] was determined as 6.4. Further, the Dose in the assay with Rattus norvegicus [2] worked out at 1 µg. The same molecule came in with a Relative potency in assay [5] of 0.6.

Regarding `CC(=O)N1CC=C[C@H]1C(=O)N[C@H](Cc1ccc(F)cc1)C(=O)N[C@H](Cc1c[nH]c2ccccc12)C(=O)N[C@@H](CO)C(=O)N[C@@H](Cc1ccc(O)cc1)C(=O)N[C@H](Cc1c[nH]c2ccccc12)C(=O)N[C@@H](CC(C)C)C(=O)N[C@@H](CCCNC(=N)N)C(=O)N1CCC[C@H]1C(=O)NCC(N)=O` (Ac-[ΔPro][dPhe(4-F)][dW]SY[dW]LRPG-NH2), the Kd in assay [1] amounted to 0.27 nM.

For the molecule `CC(C)C[C@H](NC(=O)CNC(=O)[C@H](Cc1ccc(O)cc1)NC(=O)[C@H](CO)NC(=O)[C@H](Cc1c[nH]c2ccccc12)NC(=O)[C@H](Cc1cnc[nH]1)NC(=O)[C@@H]1CCC(=O)N1)C(=O)N[C@@H](CCCNC(=N)N)C(=O)N1CCC[C@H]1C(=O)NCC(N)=O` [GONADORELIN], the Activity in the assay listed under Rattus norvegicus [6] is 1.84; in the assay listed under Rattus norvegicus [7] it was 2.42.
